Shown are actives, neighbours in structure and some others; about 4.3% of the full set was active somewhere.
CAL PDZ FP-1 – inhibitors of human CAL PDZ peptide binding; Q9HD26; purified CAL PDZ, TMR-peptide fluorescence polarization, 1 h; inhibition, % at 20 µM; 330,000 compounds, 0.02% hits; AID 504414;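 active = highest replicate inhibition of at least 40%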
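Read-out basis: mP drop reported as inhibition | Assay system: Tagged CAL PDZ protein CerCALP, purified | Benchmarks: Unlabelled peptide for full inhibition, DMSO wells as neutral | Schedule: 1 h incubation at room temperature before polarization reading | Buffer or medium: Sodium phosphate/NaCl buffer pH 7.4 with TCEP, IgG, Thesit | Doses: Single point, 20 µM | Measured by: Fluorescence polarization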
CAL PDZ FP-2 – inhibitors of human CAL PDZ peptide binding; inhibition, % at 24.9 µM; AID 602252; 300,000 compounds, 0.92% hits; purified CAL PDZ, TMR-peptide fluorescence polarization, 1 h;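 active = mean inhibition of at least 30% with at least half of replicates also reaching 30%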
ALR inh – blocks human ALR sulfhydryl oxidase activity; P55789; purified ALR, DTT oxidation, H2O2 HRP-luminol luminescence; inhibition, % (no concentration beside the values); 290,000 compounds, 3.8% hits; AID 485317;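 active = mean replicate inhibition above about 79%, with every replicate also reaching it, limit read from the data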
Target sequence (P55789 whole entry, looked up): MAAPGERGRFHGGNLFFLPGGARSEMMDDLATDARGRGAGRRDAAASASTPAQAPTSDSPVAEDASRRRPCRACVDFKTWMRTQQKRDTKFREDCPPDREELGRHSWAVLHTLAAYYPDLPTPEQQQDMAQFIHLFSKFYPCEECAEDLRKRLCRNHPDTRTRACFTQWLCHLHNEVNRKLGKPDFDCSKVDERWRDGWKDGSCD
DYRK1A inh – inhibitors of rat Dyrk1A kinase; inhibition, % at 12.5 µM; 310,000 compounds, 0.43% hits; ADP-Glo luminescence, NFATc1 peptide; in the data active = inhibition above about 50%
Rtt109 HAT inh – inhibitors of Candida albicans Rtt109/Vps75 histone acetyltransferase; Q5AAJ8; 330,000 compounds, 0.16% hits; inhibition, % at 34.9 µM; purified Rtt109/Vps75, ThioGlo CoA-SH fluorescence, 4 h; AID 540336;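 active = inhibition of at least 50% in every replicate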
Target sequence (Q5AAJ8 whole entry, looked up): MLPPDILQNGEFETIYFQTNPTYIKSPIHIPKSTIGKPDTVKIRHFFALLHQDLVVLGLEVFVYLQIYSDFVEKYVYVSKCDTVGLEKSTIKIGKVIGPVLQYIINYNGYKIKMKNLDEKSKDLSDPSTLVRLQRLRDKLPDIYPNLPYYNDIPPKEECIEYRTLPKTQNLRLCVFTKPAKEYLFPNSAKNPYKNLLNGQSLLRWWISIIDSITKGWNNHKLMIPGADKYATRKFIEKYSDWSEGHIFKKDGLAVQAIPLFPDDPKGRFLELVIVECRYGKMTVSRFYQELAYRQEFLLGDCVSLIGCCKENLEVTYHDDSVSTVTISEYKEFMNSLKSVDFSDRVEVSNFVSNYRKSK
Numbers stand for hits; - = inactive; ? = inconclusive; . = no result shown; + = active, no number.

SMILES	CAL PDZ FP-1	CAL PDZ FP-2	ALR inh	DYRK1A inh	Rtt109 HAT inh
Cc1ccc2nc(C)cc(N/N=C/c3cccc(O)c3)c2c1	-	-	99	-	-
CC(C)(CC(=O)O)CC(=O)Nc1ccc(Oc2ccc(C(C)(C)C)cc2)nc1	.	.	-	.	.
COC(=O)c1cc(CSC(=N)N)ccc1OCCC(C)C	-	-	99.3	-	-
CC(=O)Nc1ccc(NC(=O)c2nc(-c3ccccc3)oc2C)cc1	-	-	-	-	.
Cc1cc(C)nc(NS(=O)(=O)c2ccc(NC(=O)Nc3ccccc3)cc2)n1	-	-	-	-	-
CN1CCN(S(=O)(=O)c2ccc(Oc3ccc(F)c(Cl)c3)nc2)CC1	-	-	-	-	-
c1cc2c(cc1Nc1nc(-c3ccc4c(c3)OCO4)cs1)OCCO2	.	-	-	-	-
Cc1ccc(C2=Nn3c(COc4ccc(Cl)cc4)nnc3SC2CC(=O)O)cc1 (stereo not drawn)	-	-	98	-	-
Cc1ccc(NC(=O)Cc2ccccc2)cc1S(=O)(=O)N1CCOCC1	-	30	-	-	-
COc1ccc(OC)c(S(=O)(=O)NCCS(=O)(=O)N2CCN(c3ccccc3)CC2)c1	-	35	-	-	-
Cc1c(C(=O)N2CCCCC2)c(S(=O)(=O)NCc2ccccc2Cl)c(C)n1C	-	37.8	-	-	-
N#CCC(=O)Nc1ccc(C(=O)Nc2cccnc2)cc1	-	-	100	-	-
CCOC(=O)c1[nH]ncc1CN1CCN(Cc2ccc(C)cc2)C(CCO)C1 (stereo not drawn)	-	-	-	-	-
Cn1cccc1/C=N/N1CCN(c2ccccc2)CC1	-	-	94	-	-
CCN(CC)c1ccc(NC(=O)COC(=O)c2ccc3ccccc3n2)cc1	-	-	99	-	-
CCOc1cc(C(=O)N(C)CC(=O)Nc2cccc(F)c2)ccc1OCC(=O)N1CCOCC1	-	-	-	.	-
Nc1ccc2nc(CCCCCCc3nc4ccc(N)cc4[nH]3)[nH]c2c1	-	.	-	-	-
CNC(=O)CSc1nc(-c2ccccc2)c(-c2ccccc2)[nH]1	-	-	?	-	-
CC1CC1C(=O)OCC(=O)Nc1cccc([N+](=O)[O-])c1 (stereo not drawn)	-	-	-	-	-
COc1ccc2c(c1OC)C(=O)OC2Nc1nc(-c2ccc(-c3ccccc3)cc2)cs1 (stereo not drawn)	-	.	95.9	-	-
O=C(CCC(=O)OCc1ccc([N+](=O)[O-])cc1Cl)Nc1ccccc1	-	-	-	-	-
CCOC(=O)c1ccc(NC(=O)CN2CCN(c3ccccc3)CC2)cc1	-	-	-	-	-
COc1ccc(-n2c(SCC(=O)Nc3cccc4ccccc34)nc(O)cc2=O)cc1	-	-	98.7	.	-
N/C(=N/O)c1ccccc1N1CCC(Cc2ccccc2)CC1	-	-	92	-	-
CCOc1ccc(Cn2c(=O)sc3ccccc32)cc1OC	-	66	-	-	-
SMILES	CAL PDZ FP-1	CAL PDZ FP-2	ALR inh	DYRK1A inh	Rtt109 HAT inh
CCCOc1ccc(-c2cnc(N)s2)cc1	-	-	98.0	-	-
Nc1ccc(S(=O)(=O)NC2=NCCCCC2)cc1	-	-	-	-	-
Clc1ccc(N/N=C/c2ccncc2)cc1Cl	-	-	98	-	-
Cc1nnc(SCc2cnc(-c3ccc(C(C)C)cc3)s2)n1C	-	-	98	-	-
Cc1ccc(N2C(=O)NC(NS(=O)(=O)c3ccccc3)(C(F)(F)F)C2=O)cc1C (stereo not drawn)	-	.	-	.	-
CC(=O)Nc1cccc(C(=O)/C=C/c2ccc(/C=C/C(=O)c3cccc(NC(C)=O)c3)cc2)c1	.	.	-	.	.
N#C/C(=C\c1cccnc1)C(=O)Nc1ccc(Cl)cc1	-	-	98	-	-
O=C(CCN1CCN(c2ccccc2)CC1)c1ccc(Br)cc1	-	-	-	-	-
O=C(Nc1ccccc1)c1ccc(NC(=O)C2CC2)cc1	-	-	-	-	-
Cc1cc(SCc2cccc(Cl)c2)nc(=O)[nH]1	-	55	-	-	-
COc1cc(C2NC(=O)C(C#N)=C(S)N2c2ccccc2)ccc1OC(C)C (stereo not drawn)	-	-	-	-	122
O=C(CSCC(=O)N1CCCCC1)Nc1nc(-c2ccc(Cl)s2)cs1	-	-	-	-	-
CC(=O)CC(=O)Nc1ncccn1	-	-	-	-	-
Oc1ccc(/C=N/NC2=NCCCCC2)cc1	-	-	99.2	.	-
CC1(C)Oc2ccc3ccc(=O)oc3c2/C(=C/NNC(N)=S)C1=O	-	-	88	-	-
N#Cc1ccsc1NC(=O)CSc1ncnc2ccccc12	-	-	98	-	-
CCCCS(=O)(=O)Nc1ccc2c(c1)ncn2C1CCCCC1	-	-	-	-	-
O=C(O)c1cc2ccccc2c(N=Nc2cccnc2)c1O	-	-	-	73	-
CC(C)C1Oc2ccccc2N(CC(=O)N2CCOCC2)C1=O (stereo not drawn)	-	-	-	-	-
CC1CCN(Cc2ccc(NC(=O)CC3Oc4ccccc4NC3=O)cc2)CC1 (stereo not drawn)	-	.	91.6	-	-
O=C(CCN1CCOCC1)c1ccc(Br)cc1	-	-	98	.	-
CCC(=O)OC1(C(C)=O)CCC2C3CCC4=CC(=O)CCC4(C)C3CCC21C (stereo not drawn)	-	-	.	.	-
Cc1ccc(-c2n[nH]c(=S)n2/N=C/c2c(C)[nH]n(-c3ccccc3)c2=O)cc1	-	-	98	-	-
COc1ccccc1C(=O)Nc1ccc2c(c1)nc1n2CCSC1	-	-	99	-	-
COCCNc1nc2c(c(=O)n(Cc3ccccc3F)c(=O)n2C)n1C	-	-	.	-	-
SMILES	CAL PDZ FP-1	CAL PDZ FP-2	ALR inh	DYRK1A inh	Rtt109 HAT inh
COc1ccc(NC(=O)CN(C)C(=O)Cc2n[nH]c(=O)c3ccccc23)cc1	-	31	-	-	-
O=C1C(=O)N(c2nccs2)C(c2ccccc2)/C1=C(\O)c1ccc2c(c1)OCCO2 (stereo not drawn)	-	-	-	.	-
CCN1CCN(S(=O)(=O)c2ccc(Cl)c(C(=O)Oc3ccc(CC(=O)OC)cc3)c2)CC1	-	80	.	-	-
COCCNC(=O)c1onc(CCl)c1C(=O)OC	-	-	-	-	-
CNC(=O)c1c(Cl)cnn1-c1ccc(C)cc1	-	-	-	-	-
N#C/C(=C/c1cccc([N+](=O)[O-])c1)C(=O)Nc1ccccc1O	-	-	96	-	-
CCC(C)[C@H](NC(=O)N1CCCC1)C(=O)OC (stereo partly drawn)	-	-	-	-	-
O=C(CSc1nnc(C2CC2)n1Cc1ccccc1)N1CCN(S(=O)(=O)c2ccccc2)CC1	-	41.5	.	-	-
CCOc1ccc(S(=O)(=O)Nc2ccc(O)c(Sc3ncn[nH]3)c2)cc1	-	-	99.0	-	-
CN(C)Cc1c(O)ccc2c(=O)c(-c3ccccc3Cl)c(C(F)(F)F)oc12	-	-	-	-	-
Cc1cc(C)nc(NC(=O)Cc2ccc(Br)cc2)n1	-	-	-	.	-
CN1c2ccccc2N(C)C1(C)c1cccc2ccccc12	-	-	-	-	-
CCCCOCC(O)CCc1n[nH]c(=S)n1-c1ccccc1 (stereo not drawn)	-	-	.	-	-
Cc1cc(C)cc(N(CC(=O)NCCSCc2ccccc2)S(C)(=O)=O)c1	-	-	-	-	-

Screening data from PubChem.
